Source: ChEMBL document CHEMBL4725346, “Syntheses and Evaluation of New Bisacridine Derivatives for Dual Binding of G-Quadruplex and i-Motif in Regulating Oncogene c-myc Expression” (J Med Chem, 2020)
Calls of active or inactive are those of the source. The calls are words filed in the database; no cut-off is given here.

Legend:
[1] = system: Quadruplex DNA; assay: Stabilization of 5'-FAM/3'-TAMRA labeled c-myc promoter G-quadruplex DNA FPu22T (unknown origin) assessed as change in melting temperature at 1 uM by FRET assay (reference value: 66.5 degreeC); type: nucleic-acid assay
Procedure, shortened: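 FRET melting of dual FAM/TAMRA-labelled FPu22T annealed in 10 mM Tris-HCl pH 7.4 with KCl. Final 0.2 µM DNA with or without ligand. Excitation 470 nm, emission 530 nm, read every 1 °C over 37–99 °C on a real-time PCR cycler. ΔTm = Tm(DNA+ligand) − Tm(DNA).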

[2] = Stabilization of c-myc promoter i-motif DNA Py33 (unknown origin) assessed as decrease in positive peak intensity at pH 5.5 measured at 288 nanometer by CD spectroscopy
Procedure, shortened: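 Py33 at 1 µM in 1× BPES pH 5.5 (pH 6.8 random-coil reference), with or without ligand. Annealed at 95 °C for 5 min, cooled, kept at 4 °C overnight. CD spectra in a 4 mm cuvette over 230–350 nm, three scans averaged, buffer-corrected; peaks followed at 288 and 260 nm.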

[3] = Stabilization of c-myc promoter i-motif DNA Py33 (unknown origin) assessed as effect on melting temperature at 5 uM by CD spectroscopy
Procedure, shortened: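 CD melting: Py33 at 1 µM in 1× BPES pH 6.4, with or without ligand. Annealed at 95 °C for 5 min, slowly cooled, then heated at 1 °C/min while monitoring 260 nm. Tm obtained by curve fitting.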

[4] = Binding affinity to c-myc promoter i-motif DNA Py33 (unknown origin) at 20 uM by isothermal titration calorimetry
Procedure, shortened: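 ITC at 20 °C on degassed solutions. Cell held preformed DNA ([…]). Syringe held ligand in the same buffer (50 μM for Pu27, 20 μM for Py33). 28 injections of 10 μL at 4 min intervals. Heats of dilution from ligand-into-buffer runs subtracted before model fitting.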

[5] = system: A-375; assay: Antiproliferative activity against human A-375 cells after 48 hrs by MTT assay; type: functional, cell-based; conditions: A-375, 48 h
Procedure, shortened: (§1)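 Cells seeded at 5.0×10^3 per well, pre-incubated 12 h at 37 °C, 5% CO2, then exposed to compounds for 48 h; DMSO-only control. MTT (2.5 mg/mL) added for 4 h, formazan dissolved in DMSO, absorbance at 570 nm. Each dose tested in triplicate; IC50 from percentage survival relative to negative control.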

[6] = system: HCT-116; assay: Antiproliferative activity against human HCT-116 cells after 48 hrs by MTT assay; type: functional, cell-based; conditions: HCT-116, 48 h; procedure, shortened: as §1
[7] = system: Quadruplex DNA; assay: Binding affinity to c-myc wild-type promoter G-quadruplex/i-motif (unknown origin) expressed in human SiHa cells assessed as reduction in c-myc transcription by measuring decrease in ratio of renilla/firefly luciferase activity at 1/3 IC50 after 48 hrs by dual-luciferase reporter assay; type: cell-based
Procedure, shortened: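 SiHa cells transfected with 200 ng psiCHECK2 plasmid carrying wild-type, mutant or deleted c-myc promoter. Compounds added 8 h after transfection, then incubated 48 h at 37 °C. Cells washed with ice-cold PBS; Renilla/firefly activity ratio read by dual-luciferase assay.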

[8] = system: Quadruplex DNA; assay: Binding affinity to c-myc promoter G-quadruplex/i-motif in human SiHa cells assessed as reduction in c-myc mRNA level at 1.25 uM incubated for 24 hrs by qRT-PCR analysis; type: cell-based; set-up: scale not given: the % may be the effect or the level left
Procedure, shortened: (§2)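 SiHa cells at 0, 0.625, 1.25 and 2.5 μM for 24 h; DMSO control. Total RNA extracted with TRIzol. 1.5 μg RNA reverse-transcribed with oligo dT18 and M-MLV (42 °C 60 min). PCR of 30 cycles (95/58/72 °C), products run on 1.2% agarose. β-actin as internal control; three repeats.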

[9] = system: Quadruplex DNA; assay: Binding affinity to c-myc promoter G-quadruplex/i-motif in human SiHa cells assessed as reduction in c-myc mRNA level at 2.5 uM incubated for 24 hrs by qRT-PCR analysis; type: cell-based; set-up: scale not given: the % may be the effect or the level left; procedure, shortened: as §2
[10] = system: Quadruplex DNA; assay: Binding affinity to c-myc promoter G-quadruplex/i-motif in human CA46 cells assessed as reduction in c-myc mRNA transcription at 0.16 to 2.5 uM incubated for 24 hrs; type: cell-based; conditions: dose microM 0.16-2.5, time 24.0 hrs
[11] = system: Quadruplex DNA; assay: Binding affinity to c-myc promoter G-quadruplex/i-motif in human SiHa cells assessed as reduction in c-myc expression incubated for 24 hrs by Western blot analysis; type: cell-based
Procedure, shortened: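 SiHa cells treated 24 h at 0, 0.625, 1.25 and 2.5 μM, then lysed in buffer with 1 mM PMSF. Protein measured by BCA, equal loads run on 8% gel and blotted to PVDF. Probed with anti-c-MYC and anti-β-actin (loading control), HRP anti-rabbit secondary, chemiluminescence read-out.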

[12] = system: SiHa; assay: Inhibition of colony formation in human SiHa cells at 0.5 to 2 uM incubated for 9 days by crystal violet staining; type: functional, cell-based; conditions: dose microM 0.5-2, time 9.0 day
Procedure, shortened: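 SiHa cells seeded at 500/well, pre-cultured 24 h at 37 °C/5% CO₂, then treated 9 days with compound at several concentrations. Cells washed with PBS, fixed 10 min in ice-cold methanol, stained 30 min with 0.5% crystal violet, dried and photographed.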

[13] = system: SiHa; assay: Induction of cell cycle arrest in human SiHa cells assessed as accumulation of cells at G2/M phase at 0.15 uM after 24 hrs by propidium iodide staining based flow cytometry (reference value: 29.71%); type: functional
[14] = system: SiHa; assay: Induction of apoptosis in human SiHa cells assessed as early apoptotic cells at 2.4 uM after 24 hrs by annexin V/FITC-propidium iodide staining-based flow cytometric method ( Rvb = 0.3%); type: functional
[15] = system: SiHa; assay: Induction of apoptosis in human SiHa cells assessed as decrease in caspase-9 level incubated for 24 hrs by Western blot analysis; type: functional, cell-based; conditions: dose microM 0.6-2.4, time 24.0 hrs
[16] = system: SiHa; assay: Induction of apoptosis in human SiHa cells assessed as increase in cleaved caspase-9 level incubated for 24 hrs by Western blot analysis; type: functional, cell-based; conditions: dose microM 0.6-2.4, time 24.0 hrs
[17] = system: Raji; assay: Induction of cell cycle arrest in human Raji cells assessed as accumulation of cells at G2/M phase at 0.15 to 0.6 uM after 24 hrs by propidium iodide staining based flow cytometry; type: functional; conditions: dose microM 0.15-0.6, time 24.0 hrs
[18] = system: Raji; assay: Induction of apoptosis in human Raji cells at 0.6 to 2.4 uM after 24 hrs by propidium iodide staining based flow cytometry; type: functional, cell-based; conditions: dose microM 0.6-2.4, time 24.0 hrs
[19] = system: SiHa; assay: Antitumor activity against human SiHa cells xenografted in BALB/c nude mouse assessed as reduction in tumor volume at 15 mg/kg, ip administered once per 2 days for 18 days (reference value: 750 mm3); type: functional; conditions: time 18 day
Procedure, shortened: (§3)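 SiHa tumor fragments from donor xenografts (grown to about 1,000 mm³) implanted in the underarm of female BALB/c nude mice; six per group. Dosed ip once every two days for 18 days, saline as negative control, cisplatin 0.2 mg/kg as positive control. Tumor volume = length × width²/2. Tumors weighed at sacrifice.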

[20] = system: SiHa; assay: Antitumor activity against human SiHa cells xenografted in BALB/c nude mouse assessed as reduction in tumor weight at 15 mg/kg, ip administered once per 2 days for 18 days relative to control; type: functional; set-up: scale not given: the % may be the effect or the level left; conditions: time 18 day; procedure, shortened: as §3

SMILES: Cc1ccc2nc3ccc(C)cc3c(NCCCNCCNCCCNc3c4cc(C)ccc4nc4ccc(C)cc34)c2c1
- ΔTm [1]: 9.9 °C
- Activity [2]: Active
- Activity [3]: Active
- Kd [4]: 650 nM
- IC50 [5]: 280 nM
- IC50 [6]: 150 nM
- Activity [7]: Active
- Activity [8]: 40.1%
- Activity [9]: < 76.9%
- Activity [10]: inactive
- Activity [11]: Dose-dependent effect
- inhibition [12]: Active
- Activity [13]: 34.13%
- Activity [14]: 55.4%
- Activity [15]: Dose-dependent effect
- Activity [16]: Dose-dependent effect
- Activity [17]: Active
- Activity [18]: Active
- Activity [19]: 450 mm3
- Activity [20]: 41.6%
